In ChEMBL document CHEMBL1138232, “Optimization of naphthalimide-imidazoacridone with potent antitumor activity leading to clinical candidate (HKH40A, RTA 502)” (J Med Chem, 2007):

Assays:
U-251 = assay: Antitumor activity against human U251 cells after 48 hrs; assay type: functional; details: U-251, 48 h
How it was run: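 NCI 60 human tumour cell line screen; 48 h continuous drug exposure. Compounds tested as tri(methanesulfonate) salts, soluble in water and dilute buffers. Dilute solutions are light-sensitive and adsorb to glass or quartz.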

SK-MEL-5 = assay: Antitumor activity against human SK-MEL-5 cells after 48 hrs; assay type: functional; details: SK-MEL-5, 48 h
How it was run: (§1)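 Tested in the NCI 60 human tumour cell line screen, with continuous drug exposure for 48 h. Values include LC50 derived from the screen.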

SK-MEL-2 = assay: Antitumor activity against human SK-MEL-2 cells after 48 hrs; assay type: functional; details: SK-MEL-2, 48 h; how it was run: as §1
IGROV-1 = assay: Antitumor activity against human IGROV1 cells after 48 hrs; assay type: functional; details: IGROV-1, 48 h; how it was run: as §1
OVCAR-3 = assay: Antitumor activity against human OVCAR-3 cells after 48 hrs; assay type: functional; details: OVCAR-3, 48 h; how it was run: as §1
HCT-116 [1] = assay: Growth inhibition of human HCT116 cells after 5 days by MTT assay; assay type: functional; details: HCT-116, 120 h
How it was run: (§2)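 MTT assay after 5 day continuous exposure. GI50, TGI and LC50 calculated from the MTT data. Means ± SD of at least three independent experiments; coefficients of variation 10-20%. Compounds used as tri(methanesulfonate) salts.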

HT-29 [2] = assay: Growth inhibition of human HT29 cells after 5 days by MTT assay; assay type: functional; details: HT-29, 120 h; how it was run: as §2
PC-3 = assay: Antitumor activity against PC3 cells expressing mutated p53; assay type: functional, cell-based; details: Homo sapiens
How it was run: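 Compounds tested as tri(methanesulfonate) salts, soluble in water and dilute buffers. Human tumour cells carrying wild-type or mutated p53 were exposed for 5 days, and viability was read by MTT assay. GI50, TGI and LC50 were calculated from the MTT data. Values are means ± SD of at least three independent experiments, with coefficients of variation of 10–20%.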

HCT-116 [3] = assay: Cell cycle arrest in HCT116 cells assessed as accumulation at G2/M phase at 50 nM after 72 hrs; assay type: functional, Homo sapiens
How it was run: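 HCT116 cells exposed to 50 nM drug for 72 h, then cell-cycle distribution analysed. Sub-G1, G1, S and G2/M fractions reported as percent of cells, with untreated control cells for comparison.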

[4] = Drug level in NCR nu/nu mouse plasma at 20 mg/kg, iv after 8 hrs; assay type: ADME, organism-based; parameters: dose 20 mg/kg, route intravenous
How it was run: (§3)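 Single i.v. dose of 20 mg/kg to ncr nu/nu mice and an F344 rat. Plasma concentrations followed over time and fitted by nonlinear regression to give distribution and elimination phases, AUC and apparent volumes of distribution. Detection limit 50 nM.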

[5] = Apparent volume of distribution in F344 rat at 20 mg/kg, iv; assay type: ADME, organism-based; parameters: dose 20 mg/kg, route intravenous; details: in vivo; how it was run: as §3
HCT-116 [6] = assay: Inhibition of tumor growth in HCT116 cells xenografted in nu/nu mouse; assay type: functional, Homo sapiens
How it was run: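 HCT116 xenografts in mice; compound given i.v. on a Q3Dx4 schedule, starting when tumours reached 62 mm3. Tumour growth inhibition measured.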

EKVX = assay: Antitumor activity against human EKVX cells after 48 hrs; assay type: functional; how it was run: as §1
NCI-H226 = assay: Antitumor activity against human NCI-H226 cells after 48 hrs; assay type: functional; details: NCI-H226, 48 h; how it was run: as §1
NCI-H460 = assay: Antitumor activity against human NCI-H460 cells after 48 hrs; assay type: functional; details: NCI-H460, 48 h; how it was run: as §1
HCC 2998 = assay: Antitumor activity against human HCC2998 cells after 48 hrs; assay type: functional; details: HCC 2998, 48 h; how it was run: as §1
HCT-116 [7] = assay: Antitumor activity against human HCT116 cells after 48 hrs; assay type: functional; details: HCT-116, 48 h; how it was run: as §1
HT-29 [8] = assay: Antitumor activity against human HT29 cells after 48 hrs; assay type: functional; details: HT-29, 48 h; how it was run: as §1
[9] = read-out: Log LC50 (the source's name) (converted)

Work on COc1ccc2c(c1)c(=O)c1c(NCCCN3CCN(CCCN4C(=O)c5cccc6cc([N+](=O)[O-])cc(c56)C4=O)CC3)ccc3ncn2c31.CS(=O)(=O)O yielded a GI50 (U-251) of 2.19 nM, a CC50 (U-251; [9]) of over 1000 nM and a TGI (U-251; read-out: Log TGI (converted)) of over 1000 nM. For the same compound, the GI50 (SK-MEL-5) was 4.9 nM, the CC50 (SK-MEL-5; [9]) was 871 nM and the TGI (SK-MEL-5; read-out: Log TGI (converted)) was 43.6 nM. For the same compound, the GI50 (SK-MEL-2) was 27.5 nM, the CC50 (SK-MEL-2; [9]) was over 1000 nM and the TGI (SK-MEL-2; read-out: Log TGI (converted)) was over 1000 nM. It also gave a GI50 (IGROV-1) of 3.39 nM, a CC50 (IGROV-1; [9]) of over 1000 nM and a TGI (IGROV-1; read-out: Log TGI (converted)) of 51.3 nM. For the same compound, the GI50 (OVCAR-3) was 50.1 nM, the CC50 (OVCAR-3; [9]) was over 1000 nM and the TGI (OVCAR-3; read-out: Log TGI (converted)) was over 1000 nM. For the same compound, the GI50 (HCT-116 [1]) was 1 nM, the LC50 (HCT-116 [1]) was 30 nM and the GI50 (HT-29 [2]) was 1 nM. For the same compound, the CC50 (HT-29 [2]; read-out: LC50 (the source's name)) was 80 nM, the IC50 (PC-3) was 45 nM and the Activity (HCT-116 [3]) was 27.1%. For the same compound, the concentration at 8 h [4] was 70 nM, the Vd [5] was 138 L/kg and the TGI (HCT-116 [6]) was 59%. The GI50 (EKVX) was 3.31 nM, the CC50 (EKVX; [9]) was over 1000 nM and the TGI (EKVX; read-out: Log TGI (converted)) was 58.9 nM. It also gave a GI50 (NCI-H226) of 1.32 nM, a CC50 (NCI-H226; [9]) of over 1000 nM and a TGI (NCI-H226; read-out: Log TGI (converted)) of 32.4 nM. It also gave a GI50 (NCI-H460) of 2.57 nM, a CC50 (NCI-H460; [9]) of over 1000 nM and a TGI (NCI-H460; read-out: Log TGI (converted)) of over 1000 nM. The GI50 (HCC 2998) was 11.5 nM, the CC50 (HCC 2998; [9]) was over 1000 nM and the TGI (HCC 2998; read-out: Log TGI (converted)) was over 1000 nM. It also gave a GI50 (HCT-116 [7]) of 0.407 nM, a CC50 (HCT-116 [7]; [9]) of 214 nM and a TGI (HCT-116 [7]; read-out: Log TGI (converted)) of 15.1 nM. For the same compound, the GI50 (HT-29 [8]) was 2.75 nM, the CC50 (HT-29 [8]; [9]) was over 1000 nM and the TGI (HT-29 [8]; read-out: Log TGI (converted)) was 295 nM.
